Results published in PMC5384886 (International Journal for Parasitology: Drugs and Drug …, 2017).
Like-named read-outs stand apart in the source and are kept apart here.

Legend:
[1] = system: adult S. japonicum; experiment: In vitro assay for drug effect on adult S. japonicum; type: cell-based, Schistosoma japonicum; conditions: 72 h
How it was run: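 Adult worms taken from infected mice 34–38 days post-infection, perfused with ice-cold heparinised HBSS, rinsed three times. Kept in RPMI 1640 with 10% calf serum, penicillin, streptomycin and amphotericin B. Four worm pairs per well, 2 h preincubation at 37 °C, 5% CO2, then compound at final 10 or 5 μg/mL; DMSO control. Scored at 24, 48, 72 h; death = no sucker/body movement for 2 min.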

[2] = system: Pf3D7 (chloroquine-sensitive) strain; experiment: In vitro P. falciparum whole cell assay; type: cell-based; conditions: Plasmodium falciparum, 72 h, read-out: Pf3D7 IC50
How it was run: (§1)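 Parasites synchronised to 95% ring stage with 5% sorbitol. Stocks: chloroquine in water, test compounds and dihydroartemisinin in DMSO, diluted in incomplete 1640 medium. Ring-stage cultures (1% parasitaemia, 2% haematocrit) exposed to serial dilutions for 72 h at 37 °C. Growth read by SYBR Green I fluorescence. IC50 from a sigmoidal growth fit.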

[3] = system: β-hematin formation; experiment: Inhibition assay of β-hematin formation; type: biochemical; conditions: for β-Hematin % Inhibition: at a concentration of 100 μM; for IC50: read-out: β-Hematin IC50
How it was run: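 NP-40 detergent-mediated β-hematin assay. Compound in DMSO plus NP-40 and water. Hematin was dissolved in DMSO (25 mM stock) and suspended in acetate buffer (pH 4.8; final 0.5 M). Incubated 4 h at 37 °C. Controls: DMSO (negative), chloroquine and amodiaquine (100 μM final). Pyridine-ferrichrome read-out: 5% v/v final pyridine, HEPES pH 7.4, extra acetone, 405 nm. % inhibition at 100 μM; IC50 from concentration series; triplicate, repeated twice.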

[4] = Cytotoxicity assay on WI38 cells; type: cell-based, human; conditions: human, WI38 cells (human embryonic lung fibroblasts)
How it was run: (§2)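 WI38 cells harvested at log phase and seeded at 10 000/well in DMEM or MEM with 10% FBS and 1% penicillin-streptomycin. After 12 h adherence at 37 °C, 5% CO2, 2-fold dilutions (final 50 to 1.57 μM) were added in triplicate for 2 days. MTT read-out: 4 h, DMSO solubilisation, 490 nm. CC50 is the mean of two independent experiments. SI = CC50/IC50 for each Pf strain.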

[5] = system: human embryonic lung fibroblast WI38; experiment: Cytotoxicity assay on WI38 cells; type: cell-based; conditions: for SI CC50/IC50 (Pf3D7): CC50 WI38 / IC50 Pf3D7; for SI CC50/IC50 (PfDd2): CC50 WI38 / IC50 PfDd2
How it was run: as §2

[6] = system: PfDd2 (chloroquine-resistant) strain; experiment: In vitro P. falciparum whole cell assay; type: cell-based; conditions: Plasmodium falciparum, 72 h, read-out: PfDd2 IC50
How it was run: as §1

[7] = system: juvenile S. japonicum (schistosomula); experiment: In vitro assay for drug effect on juvenile S. japonicum; type: cell-based, Schistosoma japonicum; conditions: 10 μg/mL
How it was run: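 Cercariae mechanically transformed to schistosomula and kept in RPMI 1640 with 5% FBS, 100 IU/mL penicillin and 100 μg/mL streptomycin at 37 °C, 5% CO2. 50 schistosomula/well exposed to compound at final 10 μg/mL for 72 h, in duplicate, with DMSO negative control. Activity, survival time, mortality and morphology scored microscopically at 12, 24, 48 and 72 h.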

CCCCNC[C@@H](O)Cn1c2ccc(Cl)cc2c2cc(Cl)ccc21 [(R)-7, (R)-1-(butylamino)-3-(3,6-dichloro-9H-carbazol-9-yl)propan-2-ol]
Adult S. japonicum worm-killing ([1]; 5 μg/mL): +
Adult S. japonicum worm-killing ([1]; 10 μg/mL): +
IC50 [2]: 0.344 ± 0.054 µM
β-Hematin % Inhibition [3]: 75.13%
IC50 [3]: 119 ± 7.14 µM
CC50 at 2 days [4]: 7.69 µM
SI CC50/IC50 (Pf3D7) [5]: 22
SI CC50/IC50 (PfDd2) [5]: 45
IC50 [6]: 0.172 ± 0.032 µM
Juvenile S. japonicum worm-killing [7]: +

CCCCNC[C@H](O)Cn1c2ccc(Cl)cc2c2cc(Cl)ccc21 [(S)-7, (S)-1-(butylamino)-3-(3,6-dichloro-9H-carbazol-9-yl)propan-2-ol]
Adult S. japonicum worm-killing ([1]; 5 μg/mL): +
Adult S. japonicum worm-killing ([1]; 10 μg/mL): +
IC50 [2]: 0.378 ± 0.091 µM
β-Hematin % Inhibition [3]: 80.09%
IC50 [3]: 106 ± 8.42 µM
CC50 at 2 days [4]: 9.34 µM
SI CC50/IC50 (Pf3D7) [5]: 24
SI CC50/IC50 (PfDd2) [5]: 83
IC50 [6]: 0.112 ± 0.03 µM
Juvenile S. japonicum worm-killing [7]: +

CCN(CC)Cc1cc(Nc2ccnc3cc(Cl)ccc23)ccc1O [Amodiaquine, reference compound]
β-Hematin % Inhibition [3]: 100%
IC50 [3]: 15.9 ± 1.29 µM

CCN(CC)CCCC(C)Nc1ccnc2cc(Cl)ccc12 (stereo not drawn) [Chloroquine, reference compound]
IC50 [2]: 0.015 ± 0.008 µM
β-Hematin % Inhibition [3]: 97.8%
IC50 [3]: 61 ± 5.55 µM
IC50 ([3]; listed as chloroquine): 61 µM
IC50 [6]: 0.231 ± 0.024 µM

OC(CN1CCCC1)Cn1c2ccc(Cl)cc2c2cc(Cl)ccc21 (stereo not drawn) [Compound 3, 1-(3,6-Dichloro-9H-carbazol-9-yl)-3-(pyrrolidin-1-yl)propan-2-ol]
Adult S. japonicum worm-killing ([1]; 10 μg/mL): +
IC50 [2]: 2.67 ± 0.87 µM
β-Hematin % Inhibition [3]: 10.76%

OC(CN1CCCCC1)Cn1c2ccc(Cl)cc2c2cc(Cl)ccc21 (stereo not drawn) [Compound 4, 1-(3,6-Dichloro-9H-carbazol-9-yl)-3-(piperidin-1-yl)propan-2-ol]
Adult S. japonicum worm-killing ([1]; 10 μg/mL): +

OC(CN1CCOCC1)Cn1c2ccc(Cl)cc2c2cc(Cl)ccc21 (stereo not drawn) [Compound 5, 1-(3,6-Dichloro-9H-carbazol-9-yl)-3-morpholinopropan-2-ol]
IC50 [2]: 1.29 ± 0.329 µM
β-Hematin % Inhibition [3]: 0%

CCCCCCNCC(O)Cn1c2ccc(Cl)cc2c2cc(Cl)ccc21 (stereo not drawn) [Compound 9, 1-(3,6-Dichloro-9H-carbazol-9-yl)-3-(hexylamino)propan-2-ol]
Adult S. japonicum worm-killing ([1]; 5 μg/mL): ±
Adult S. japonicum worm-killing ([1]; 10 μg/mL): +
IC50 [2]: 0.274 ± 0.063 µM
β-Hematin % Inhibition [3]: 81.85%
IC50 [3]: 55 ± 5.87 µM
CC50 at 2 days [4]: 5.92 µM
SI CC50/IC50 (Pf3D7) [5]: 22
SI CC50/IC50 (PfDd2) [5]: 126
IC50 [6]: 0.047 ± 0.01 µM
Juvenile S. japonicum worm-killing [7]: +

CCCCCCCNCC(O)Cn1c2ccc(Cl)cc2c2cc(Cl)ccc21 (stereo not drawn) [Compound 10, 1-(3,6-Dichloro-9H-carbazol-9-yl)-3-(heptylamino)propan-2-ol]
Adult S. japonicum worm-killing ([1]; 5 μg/mL): ±
Adult S. japonicum worm-killing ([1]; 10 μg/mL): +
IC50 [2]: 0.179 ± 0.044 µM
β-Hematin % Inhibition [3]: 74.74%
IC50 [3]: 91.6 ± 4.67 µM
CC50 at 2 days [4]: 5.14 µM
SI CC50/IC50 (Pf3D7) [5]: 28
SI CC50/IC50 (PfDd2) [5]: 95
IC50 [6]: 0.054 ± 0.01 µM
Juvenile S. japonicum worm-killing [7]: +

CCCCCCCCNCC(O)Cn1c2ccc(Cl)cc2c2cc(Cl)ccc21 (stereo not drawn) [Compound 11, 1-(3,6-Dichloro-9H-carbazol-9-yl)-3-(octylamino)propan-2-ol]
Adult S. japonicum worm-killing ([1]; 5 μg/mL): ±
Adult S. japonicum worm-killing ([1]; 10 μg/mL): +
IC50 [2]: 0.132 ± 0.059 µM
β-Hematin % Inhibition [3]: 50.59%
IC50 [3]: 65.4 ± 4.9 µM
CC50 at 2 days [4]: 3.77 µM
SI CC50/IC50 (Pf3D7) [5]: 29
SI CC50/IC50 (PfDd2) [5]: 70
IC50 [6]: 0.054 ± 0.006 µM
Juvenile S. japonicum worm-killing [7]: +

C[C@H]1[C@@H](O)O[C@@H]2O[C@@]3(C)CC[C@H]4[C@H](C)CC[C@@H]1[C@@]24OO3 [Dihydroartemisinin, reference compound]
IC50 [6]: 0.005 ± 0.0002 µM

O=C(C1CCCCC1)N1CC(=O)N2CCc3ccccc3C2C1 (stereo not drawn) [Praziquantel, reference compound]
Adult S. japonicum worm-killing ([1]; 5 μg/mL): +
Adult S. japonicum worm-killing ([1]; 10 μg/mL): +
